{
  "source": "ChEMBL document CHEMBL4842318",
  "about": "“A γ-lactam siderophore antibiotic effective against multidrug-resistant Pseudomonas aeruginosa, Klebsiella pneumoniae, and Acinetobacter spp” (Eur J Med Chem, 2021)",
  "key": {"Acinetobacter baumannii [1]": {"test_system": "Acinetobacter baumannii", "assay": "Antibacterial activity against panel of 198 clinical isolates Acinetobacter baumannii assessed as inhibition of bacterial growth by microdilution method", "assay_type": "functional"}, "[2]": {"target": "Penicillin-binding protein 3 (Pseudomonas aeruginosa, UniProt Q51504)", "sequence (Q51504 whole entry)": "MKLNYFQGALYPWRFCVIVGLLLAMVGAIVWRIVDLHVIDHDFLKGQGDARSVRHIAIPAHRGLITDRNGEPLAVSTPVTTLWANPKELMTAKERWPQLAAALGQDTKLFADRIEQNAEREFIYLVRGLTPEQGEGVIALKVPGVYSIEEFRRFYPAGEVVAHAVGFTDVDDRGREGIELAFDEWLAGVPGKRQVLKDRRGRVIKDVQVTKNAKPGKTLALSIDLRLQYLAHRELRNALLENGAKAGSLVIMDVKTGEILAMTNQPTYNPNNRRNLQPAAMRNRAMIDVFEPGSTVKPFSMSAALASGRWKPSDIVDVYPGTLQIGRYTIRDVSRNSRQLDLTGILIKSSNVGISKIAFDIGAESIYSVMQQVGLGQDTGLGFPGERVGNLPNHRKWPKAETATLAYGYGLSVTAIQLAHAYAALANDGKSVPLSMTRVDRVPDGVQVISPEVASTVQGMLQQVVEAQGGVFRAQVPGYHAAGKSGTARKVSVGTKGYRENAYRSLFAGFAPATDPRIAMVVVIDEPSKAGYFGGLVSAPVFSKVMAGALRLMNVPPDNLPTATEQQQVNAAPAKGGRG", "assay": "Inhibition of Pseudomonas aeruginosa PBP3 assessed as reduction in fluorescence intensity using Bocillin-protein as fluorescent substrate preincubated for 20 mins measured after 20 mins by SDS PAGE analysis", "how_it_was_run": "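Purified soluble P. aeruginosa PBP3 at 1.6 μM in 10 mM PBS, pH 7.4. Preincubated with increasing compound concentrations for 20 min at 37 °C, then 50 μM Bocillin added for a further 20 min. Stopped with SDS loading dye and 2 min boiling, then run on SDS-PAGE and imaged at 365 nm. IC50 taken as the concentration halving Bocillin-labelled band fluorescence.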"}, "Acinetobacter baumannii [3]": {"test_system": "Acinetobacter baumannii", "assay": "Antibacterial activity against carbapenem susceptible Acinetobacter baumannii isolate PR-340 assessed as bacterial growth inhibition by microdilution method", "assay_type": "functional", "how_it_was_run": "(§1)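 Broth microdilution MIC in iron-depleted (Chelex resin-treated) cation-adjusted Mueller-Hinton broth, following the protocol used for siderophore-containing antibiotics. Inoculum was lowered to 6 × 10^4 cfu/mL.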"}, "Acinetobacter baumannii [4]": {"test_system": "Acinetobacter baumannii", "assay": "Antibacterial activity against carbapenem resistant Acinetobacter baumannii isolate PR-345 assessed as bacterial growth inhibition by microdilution method", "assay_type": "functional", "how_it_was_run": "(§2)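 Broth microdilution in Chelex-treated, iron-depleted cation-adjusted Mueller-Hinton broth, following the protocol used for siderophore-containing antibiotics; inoculum lowered to 6 × 10^4 cfu/mL; MIC read as growth inhibition, in μg/mL.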"}, "Acinetobacter baumannii [5]": {"test_system": "Acinetobacter baumannii", "assay": "Antibacterial activity against carbapenem resistant Acinetobacter baumannii isolate PR-351 assessed as bacterial growth inhibition by microdilution method", "assay_type": "functional", "how_it_was_run": "as §2"}, "Acinetobacter baumannii [6]": {"test_system": "Acinetobacter baumannii", "assay": "Antibacterial activity against carbapenem resistant Acinetobacter baumannii isolate PR-401 assessed as bacterial growth inhibition by microdilution method", "assay_type": "functional", "how_it_was_run": "as §2"}, "[7]": {"assay": "Antibacterial activity against carbapenem susceptible Acinetobacter nosocomialis isolate PR-362 assessed as bacterial growth inhibition by microdilution method", "assay_type": "functional", "how_it_was_run": "as §1"}, "[8]": {"assay": "Antibacterial activity against carbapenem susceptible Acinetobacter nosocomialis isolate PR-491 assessed as bacterial growth inhibition by microdilution method", "assay_type": "functional", "how_it_was_run": "as §1"}, "Acinetobacter baumannii [9]": {"test_system": "Acinetobacter baumannii", "assay": "Antibacterial activity against carbapenem susceptible Acinetobacter baumannii isolate PR-464 assessed as bacterial growth inhibition by microdilution method", "assay_type": "functional", "how_it_was_run": "as §1"}, "Acinetobacter baumannii [10]": {"test_system": "Acinetobacter baumannii", "assay": "Antibacterial activity against carbapenem resistant Acinetobacter baumannii isolate PR-314 assessed as inhibition of bacterial growth at 1:1 compound to sulbactam concentration by microdilution method", "assay_type": "functional", "how_it_was_run": "(§3)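 Iron-depleted (Chelex-treated) cation-adjusted Mueller-Hinton broth microdilution; inoculum 6 × 10^4 cfu/mL. Test agent and sulbactam mixed 1:1 by mass and serially 2-fold diluted together. MIC in μg/mL.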"}, "Acinetobacter baumannii [11]": {"test_system": "Acinetobacter baumannii", "assay": "Antibacterial activity against carbapenem resistant Acinetobacter baumannii isolate PR-387 assessed as inhibition of bacterial growth at 1:1 compound to sulbactam concentration by microdilution method", "assay_type": "functional", "how_it_was_run": "as §3"}, "Acinetobacter baumannii [12]": {"test_system": "Acinetobacter baumannii", "assay": "Antibacterial activity against carbapenem resistant Acinetobacter baumannii isolate PR-399 assessed as inhibition of bacterial growth at 1:1 compound to sulbactam concentration by microdilution method", "assay_type": "functional", "how_it_was_run": "as §3"}, "Acinetobacter baumannii [13]": {"test_system": "Acinetobacter baumannii", "assay": "Antibacterial activity against carbapenem resistant Acinetobacter baumannii isolate PR-423 assessed as inhibition of bacterial growth at 1:1 compound to sulbactam concentration by microdilution method", "assay_type": "functional", "how_it_was_run": "as §3"}, "Acinetobacter baumannii [14]": {"test_system": "Acinetobacter baumannii", "assay": "Antibacterial activity against carbapenem susceptible Acinetobacter baumannii isolate PR-434 assessed as inhibition of bacterial growth at 1:1 compound to sulbactam concentration by microdilution method", "assay_type": "functional", "how_it_was_run": "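Broth microdilution MIC in Chelex-treated, iron-depleted cation-adjusted Mueller-Hinton broth, inoculum 6 × 10^4 cfu/mL. Compound and sulbactam combined 1:1 by mass in a 2-fold dilution series.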"}, "Acinetobacter baumannii [15]": {"test_system": "Acinetobacter baumannii", "assay": "Antibacterial activity against carbapenem resistant Acinetobacter baumannii isolate PR-319 assessed as inhibition of bacterial growth in presence of 20 ug/ml sulbactam by microdilution method", "assay_type": "functional", "details": "dose 20 µg/ml"}, "Acinetobacter baumannii [16]": {"test_system": "Acinetobacter baumannii", "assay": "Antibacterial activity against carbapenem resistant Acinetobacter baumannii isolate PR-399 assessed as inhibition of bacterial growth in presence of 20 ug/ml sulbactam by microdilution method", "assay_type": "functional", "details": "dose 20 µg/ml"}, "Acinetobacter baumannii [17]": {"test_system": "Acinetobacter baumannii", "assay": "Antibacterial activity against carbapenem resistant Acinetobacter baumannii isolate PR-459 assessed as inhibition of bacterial growth in presence of 20 ug/ml sulbactam by microdilution method", "assay_type": "functional", "details": "dose 20 µg/ml"}, "[18]": {"assay": "Permeability in human Caco-2 cells", "assay_type": "ADME, cell-based"}, "CYP2C8": {"target": "T1, CYP2C8 (Homo sapiens, UniProt P10632)", "T1 sequence (P10632 whole entry)": "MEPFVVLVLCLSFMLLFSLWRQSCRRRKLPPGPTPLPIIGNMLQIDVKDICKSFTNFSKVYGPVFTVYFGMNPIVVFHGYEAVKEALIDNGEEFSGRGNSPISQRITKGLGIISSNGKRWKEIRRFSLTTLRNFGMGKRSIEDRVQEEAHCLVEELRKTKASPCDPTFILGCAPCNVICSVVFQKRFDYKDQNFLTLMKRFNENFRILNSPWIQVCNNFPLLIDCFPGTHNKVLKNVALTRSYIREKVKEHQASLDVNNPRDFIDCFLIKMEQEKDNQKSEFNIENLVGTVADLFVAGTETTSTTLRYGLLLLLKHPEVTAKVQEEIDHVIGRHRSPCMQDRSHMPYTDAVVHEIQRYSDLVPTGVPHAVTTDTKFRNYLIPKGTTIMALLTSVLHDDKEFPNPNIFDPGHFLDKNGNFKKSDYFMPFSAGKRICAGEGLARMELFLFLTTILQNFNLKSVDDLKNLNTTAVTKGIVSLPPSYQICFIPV", "assay": "Inhibition of CYP2C8 (unknown origin) at 100 uM", "assay_type": "ADME"}, "Hepatocyte": {"test_system": "Hepatocyte", "assay": "Cytotoxicity against human hepatocytes at 100 uM", "assay_type": "cell-based"}, "Pseudomonas aeruginosa [19]": {"test_system": "Pseudomonas aeruginosa", "assay": "Antibacterial activity against wild type Pseudomonas aeruginosa isolate PR-606 assessed as inhibition of bacterial growth by microdilution method", "assay_type": "functional", "how_it_was_run": "as §1"}, "Pseudomonas aeruginosa [20]": {"test_system": "Pseudomonas aeruginosa", "assay": "Antibacterial activity against Pseudomonas aeruginosa isolate PR-627 leucine at 533 residue assessed as inhibition of bacterial growth by microdilution method", "assay_type": "functional", "how_it_was_run": "as §2"}, "Pseudomonas aeruginosa [21]": {"test_system": "Pseudomonas aeruginosa", "assay": "Antibacterial activity against wild type Pseudomonas aeruginosa isolate PR-636 leucine at 533 residue assessed as inhibition of bacterial growth by microdilution method", "assay_type": "functional", "how_it_was_run": "as §1"}, "Pseudomonas aeruginosa [22]": {"test_system": "Pseudomonas aeruginosa", "assay": "Antibacterial activity against wild type Pseudomonas aeruginosa isolate PR-651 leucine at 533 residue assessed as inhibition of bacterial growth by microdilution method", "assay_type": "functional", "how_it_was_run": "as §1"}, "[23]": {"assay": "Substrate activity at NDM1 (unknown origin) assessed as ratio of Kcat to Km by measuring hydrolysis by spectrophotometry", "assay_type": "ADME", "how_it_was_run": "(§4)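 Substrate hydrolysis (600 μM start) followed at 336 nm (Δε336 = −4362 M−1 cm−1, 0.2 cm cuvette) to completion; velocities over 10 s intervals along progress curve; Km, Vmax from double reciprocal plot, kcat = Vmax/[E].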"}, "[24]": {"assay": "Substrate activity at VIM-2 (unknown origin) assessed as Kcat by measuring hydrolysis by spectrophotometry", "assay_type": "ADME", "how_it_was_run": "as §4"}, "[25]": {"assay": "Substrate activity at VIM-2 (unknown origin) assessed as ratio of Kcat to Km by measuring hydrolysis by spectrophotometry", "assay_type": "ADME", "how_it_was_run": "as §4"}, "Acinetobacter baumannii [26]": {"test_system": "Acinetobacter baumannii", "assay": "Antibacterial activity against carbapenem susceptible Acinetobacter baumannii isolate PR-340 assessed as inhibition of bacterial growth in presence of 20 ug/ml sulbactam by microdilution method"}},
  "data": [
    {"smiles": "CC(C)(O/N=C(\\C(=O)N[C@H]1CN2CC(C(=O)NCCN3C(=O)c4cc(O)c(O)cc4C3=O)=C(C(=O)O)N2C1=O)c1nc(N)sc1Cl)C(=O)O", "values": [
      {"measurement": "MIC50", "setting": "Acinetobacter baumannii [1]", "value": 0.5, "unit": "µg/mL"},
      {"measurement": "MIC90", "setting": "Acinetobacter baumannii [1]", "value": "> 16", "unit": "µg/mL"},
      {"measurement": "IC50", "setting": "[2]", "value": 5, "unit": "µM"},
      {"measurement": "MIC", "setting": "Acinetobacter baumannii [3]", "value": "> 16", "unit": "µg/mL"},
      {"measurement": "MIC", "setting": "Acinetobacter baumannii [4]", "value": "> 16", "unit": "µg/mL"},
      {"measurement": "MIC", "setting": "Acinetobacter baumannii [5]", "value": "> 16", "unit": "µg/mL"},
      {"measurement": "MIC", "setting": "Acinetobacter baumannii [6]", "value": "> 16", "unit": "µg/mL"},
      {"measurement": "MIC", "setting": "[7]", "value": "> 16", "unit": "µg/mL"},
      {"measurement": "MIC", "setting": "[8]", "value": "> 16", "unit": "µg/mL"},
      {"measurement": "MIC", "setting": "Acinetobacter baumannii [9]", "value": "> 16", "unit": "µg/mL"},
      {"measurement": "MIC", "setting": "Acinetobacter baumannii [10]", "value": 4, "unit": "µg/mL"},
      {"measurement": "MIC", "setting": "Acinetobacter baumannii [11]", "value": 16, "unit": "µg/mL"},
      {"measurement": "MIC", "setting": "Acinetobacter baumannii [12]", "value": 16, "unit": "µg/mL"},
      {"measurement": "MIC", "setting": "Acinetobacter baumannii [13]", "value": 8, "unit": "µg/mL"},
      {"measurement": "MIC", "setting": "Acinetobacter baumannii [14]", "value": 2, "unit": "µg/mL"},
      {"measurement": "MIC", "setting": "Acinetobacter baumannii [15]", "value": 0.5, "unit": "µg/mL"},
      {"measurement": "MIC", "setting": "Acinetobacter baumannii [16]", "value": "≤ 0.25", "unit": "µg/mL"},
      {"measurement": "MIC", "setting": "Acinetobacter baumannii [17]", "value": 4, "unit": "µg/mL"},
      {"measurement": "permeability", "setting": "[18]", "value": "Impermeable"},
      {"measurement": "inhibition at 100 µM", "setting": "CYP2C8", "value": 50, "unit": "%"},
      {"measurement": "Activity", "setting": "Hepatocyte", "value": "Non-Toxic"},
      {"measurement": "MIC", "setting": "Pseudomonas aeruginosa [19]", "value": "> 16", "unit": "µg/mL"},
      {"measurement": "MIC", "setting": "Pseudomonas aeruginosa [20]", "value": "> 16", "unit": "µg/mL"},
      {"measurement": "MIC", "setting": "Pseudomonas aeruginosa [21]", "value": "> 16", "unit": "µg/mL"},
      {"measurement": "MIC", "setting": "Pseudomonas aeruginosa [22]", "value": "> 16", "unit": "µg/mL"},
      {"measurement": "Kcat/Km", "setting": "[23]", "value": 20000, "unit": "M⁻¹ s⁻¹"},
      {"measurement": "Kcat", "setting": "[24]", "value": 54, "unit": "s⁻¹"},
      {"measurement": "Kcat/Km", "setting": "[25]", "value": 12000, "unit": "M⁻¹ s⁻¹"},
      {"measurement": "MIC", "setting": "Acinetobacter baumannii [26]", "value": "≤ 0.25", "unit": "µg/mL"}
    ]}
  ]
}
